From PubChem
In the library only some 1.5% were active in any assay of this set; here they are far more common.
NR1D1 modulator: modulators of Rev-erb alpha DNA binding, primary screen, biochemical, FITC-DNA, fluorescence polarization, uHTS. Nuclear receptor subfamily 1 group D member 1 (Homo sapiens), P20393. Rev-erbα–FITC-DNA binding, 90 min. activity, % at 10 µM. 370,000 tested, 0.79% active. AID 1259318, 2017;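 active = activity above about 14%, limit read from the data; passing the limit was not always enough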;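 note: 0% = DMSO wells with 35 nM protein and 100% = DMSO wells with 750 nM protein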
aDG glyco up: activators of alpha-DG glycosylation, primary screen, uHTS, Pro5-aDG cells, AlphaScreen; alpha-DG glycosylation AlphaScreen (IIH6); 0% Pro5, 100% B10-LARGE cell signal; activation, % at 10 µM; 360,000 tested, 0.22% active; AID 624168, 2012;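 active = activation of at least 8% versus controls, or a plate z-score of at least 8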;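 note: Pro5 are CHO cells carrying HIG-tagged alpha-DG that lacks glycosylation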
CSN deneddyl inh: inhibitors of CSN-mediated cullin deneddylation, primary screen, biochemical, fluorescence polarization, uHTS | COP9 signalosome complex subunit 5 (Homo sapiens), Q92905 | Purified CSN, SCF-Nedd8-OG deneddylation | inhibition, % at 12.5 µM | 360,000 tested, 0.38% active;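 active = pattern-corrected inhibition above about 35%, with an unprinted fluorescence ratio check between 0.5 and 1.5, limit read from the data, passing the limit was not always enough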;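 note: 0% = enzyme with substrate and 100% = substrate without enzyme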
Target sequence (Q92905 whole entry, looked up, one chain of several): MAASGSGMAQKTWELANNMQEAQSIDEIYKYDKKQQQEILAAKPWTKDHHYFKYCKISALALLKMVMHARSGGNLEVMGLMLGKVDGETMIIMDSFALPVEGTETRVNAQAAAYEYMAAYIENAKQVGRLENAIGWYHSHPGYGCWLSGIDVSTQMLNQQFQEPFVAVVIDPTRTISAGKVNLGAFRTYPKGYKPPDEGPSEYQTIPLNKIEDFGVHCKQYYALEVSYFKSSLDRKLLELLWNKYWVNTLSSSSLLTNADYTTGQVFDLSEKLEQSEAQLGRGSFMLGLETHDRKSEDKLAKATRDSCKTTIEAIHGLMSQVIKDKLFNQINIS
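Schedule: reaction 90 min, room temperature / Assay system: HEK293T-derived human Csn5 enzyme / Input: Csn5 at 0.24 nM final / Measure: inhibition of Csn5 cleavage, % / Control set: substrate-only high control, full reaction low control / Technique: fluorescence polarization of the substrate / Buffer or medium: Tris/NaCl/DTT buffer, pH 7.5 / Reagent: SCFSkp2-Nedd8OG substrate at 10 nM final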
HNF4A DNA FP: change in binding of human HNF4A to DNA, primary screen, biochemical, fluorescence polarization, FITC-DNA; Hepatocyte nuclear factor 4-alpha (Homo sapiens), P41235; 1 h; activity change, % at 10 µM; 360,000 tested, 0.3% active; in the data active = activity change above about 30%, passing the limit was not always enough
NR1D1 mod conf: modulators of Rev-erb alpha DNA binding, confirmation, biochemical, FITC-DNA, fluorescence polarization, single point | activation, % at 25 µM | shares compounds with NR1D1 modulator | 3,000 tested, 61% active | 90 min;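 active = activation at or above a set limit, or at least 3 SD above the negative control mean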;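 note: 0% = 35 nM protein with DMSO and 100% = 750 nM protein high control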
RORg counter: modulation of RORgamma DNA binding, dose response, counter-screen for Rev-erb alpha modulator project, biochemical, fluorescence polarization, FITC-DNA; 910 tested, 8% active; shares compounds with NR1D1 modulator; purified RORgamma protein-FITC-DNA binding; IC50, µM;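 active = Compounds whose fitted half-maximal concentration for disrupting protein-DNA binding is below 10 micromolar; the record names Rev-erb in its text, so the target is in doubt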
The depositor's hits bear a star; x = no result shown.

SMILES	NR1D1 modulator	aDG glyco up	CSN deneddyl inh	HNF4A DNA FP	NR1D1 mod conf	others
COc1cc(C(C)=O)ccc1Oc1ncnc2c1cnn2-c1ccc(F)cc1	25*	2	3	5	14
COC(=O)[C@H]1C[C@@]2(C#N)c3ccccc3N(C(=O)OC(C)(C)C)[C@H]2N1C(=O)OC(C)(C)C	5	x	x	x	x
C#CCNC(=O)C[C@@H]1C[C@]2(C(=O)OCC)CCC3=C2N(CCC3)C1=O	-5	x	x	x	x
Cc1cccc(NC(=O)CSc2ncnc3sc(C)c(C)c23)n1	-2	0	7	7	x
COc1ccc(C2CC(c3ccc(Cl)c(Cl)c3)Nc3nc(N)nn32)cc1 (stereo not drawn)	31*	0	0	-1	17*
Fc1ccc(-n2c(-c3cccs3)nc3nc4ccccc4nc32)cc1	75*	0	-2	1	59*	RORg counter=>40
COc1ccccc1C=C(C(=O)c1ccccc1)c1ccccc1	18*	0	-1	-1	5
CCN(CC)S(=O)(=O)c1ccc(N2CCCCC2)c(NC(=O)C2CSC3(C)CCC(=O)N23)c1 (stereo not drawn)	31*	0	-1	2	47*	RORg counter=>40
S=C(Nc1cccc(Cl)c1)OCCN1CCCC12CCC(c1ccccc1)CC2 (stereo not drawn)	1	x	x	x	x
CCc1cccc(NC(=O)Cn2c(=O)c3cccn3c3ccccc32)c1	28*	0	2	4	15
CCSc1nnc(NC(=O)c2csc3c2CCCC3)s1	12	0	-4	-1	x
COc1cc(NC(=O)c2cc(S(=O)(=O)N3CCCCC3)ccc2N2CCOCC2)cc(OC)c1	22*	0	-1	1	-6
O=c1cccccc1NCc1ccccc1	-1	0	0	-1	x
CCCCc1c(-c2ccccc2OC)ncn1Cc1ccc(-c2ccccc2)cc1	10	1	0	1	x
O=S1(=O)c2ccc(N3CCSCC3)cc2Oc2ccccc2CN1Cc1cn(Cc2ccc(F)cc2)nn1	20*	x	x	x	19*
COc1ccc(C(C)=O)cc1CSc1nc2ccccc2c(=O)n1-c1cccc(C)c1	39*	1	4	2	36*	RORg counter=9.4*
O=C(NC1CCC1)c1ccc(C#Cc2cccc(F)c2)nc1	0	x	x	x	x
O=C1c2ccccc2C(c2nnnn2Cc2ccccc2)N1CCc1c[nH]c2ccccc12 (stereo not drawn)	20*	0	3	5	-5
CCCCCNC(=O)c1c[nH]c2ccc(S(=O)(=O)N3CCC4(CC3)OCCO4)cc2c1=O	38*	0	7	4	48*	RORg counter=>40
Cc1nc(N(C)C2CCCCC2)c2nnn(Cc3ccc(F)cc3)c2n1	31*	0	-1	-4	-6
Cc1nn(-c2ccc(F)cc2)c2c1cc(C#N)c1nc3ccccc3n12	60*	0	-1	0	39*
Cc1cccc(-c2cccc3c4c([nH]c23)[C@@H]2C[C@H](N(C)C(=S)Nc3ccc(C#N)cc3)[C@H]([C@H](C)O)CN2CC4)c1	1	x	x	x	x
CC(=O)N[C@@H]1C[C@@H]2O[C@H](CO)CC[C@@H]2O[C@@H]1CCc1ccc(C#CC2(O)CCCC2)cc1	-1	x	x	x	x
CN(C)CCCn1c(N)c(S(=O)(=O)c2ccccc2)c2nc3ccccc3nc21	3	0	-3	-21	x
Cc1ccc(C(=O)Nc2sc3c(c2C(=O)NCc2ccco2)CCCC3)cc1	1	0	2	-1	x
CCCCN1C(=O)C(O)(CC(=O)c2c(C)coc2C)c2ccccc21 (stereo not drawn)	6	0	2	0	x
